In ChEMBL document CHEMBL1138348, “A p-[18F]fluoroethoxyphenyl bicyclic nucleoside analogue as a potential positron emission tomography imaging agent for varicella-zoster virus thymidine kinase gene expression” (J Med Chem, 2007):

What was measured:
[1] = Inhibition of Varicella zoster virus thymidine kinase; design: species or system Human alphaherpesvirus 3
Method in brief: (§1)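 Purified recombinant VZV TK (7.75 ng), HSV-1 TK (226 ng) or human cytosolic TK-1 (455 ng) in 50 mM Tris-HCl pH 8.0, 2.5 mM MgCl2, 10 mM DTT, 2.5 mM ATP, 1 mg/mL BSA, 10 mM NaF, with 1 µM final [CH3-3H]dThd substrate. Incubated 30 min at 37 °C with varied compound concentrations; the reaction was linear over this time. Product bound on DE-81 filters, washed, and counted by liquid scintillation. Result reported as IC50.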

[2] = target: T1, Thymidine kinase, cytosolic (Homo sapiens, UniProt P04183); assay: Inhibition of human cytosolic thymidine kinase 1; method in brief: as §1
T1 sequence (P04183 whole entry): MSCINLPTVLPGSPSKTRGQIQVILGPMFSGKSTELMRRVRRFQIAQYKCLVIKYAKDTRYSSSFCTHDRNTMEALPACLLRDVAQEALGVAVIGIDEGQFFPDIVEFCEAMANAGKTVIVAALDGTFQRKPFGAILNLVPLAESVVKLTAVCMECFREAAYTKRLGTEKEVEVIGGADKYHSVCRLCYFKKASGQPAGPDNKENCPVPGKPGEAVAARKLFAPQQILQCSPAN

[3] = Inhibition of HSV1 thymidine kinase; design: species or system Human alphaherpesvirus 1; method in brief: as §1
Kidney [4] = assay: Biodistribution in NMRI mouse kidney assessed as radioactivity after 60 mins; format: ADME, organism-based; conditions: in vivo, 1 h
Method in brief: (§2)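 Male NMRI mice (37–43 g) given 0.1 mL HPLC-purified tracer (diluted in water for injection, EtOH <5%; 37 MBq/mL for 11C tracer, 3.7 MBq/mL for 18F tracer) via tail vein under ketamine/xylazine ip anaesthesia. Decapitation at 2 or 60 min, n=3 per time point. Organs dissected, weighed, gamma counted. Results given as %ID (cpm organ/total cpm recovered) or SUV. Blood mass taken as 7% of body mass. Mean ± SD.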

Mus musculus [5] = species: Mus musculus; assay: Biodistribution in NMRI mouse carcass assessed as radioactivity after 2 mins; format: ADME, organism-based; conditions: in vivo; method in brief: as §2
Intestine [6] = assay: Biodistribution in NMRI mouse intestine assessed as radioactivity after 60 mins; format: ADME, organism-based; conditions: in vivo, 1 h; method in brief: as §2
Lung [7] = assay: Biodistribution in NMRI mouse lungs assessed as radioactivity after 60 mins; format: ADME, organism-based; conditions: in vivo, 1 h; method in brief: as §2
Mus musculus [8] = species: Mus musculus; assay: Biodistribution in NMRI mouse urine assessed as radioactivity after 2 mins; format: ADME, organism-based; conditions: in vivo; method in brief: as §2
Mus musculus [9] = species: Mus musculus; assay: Biodistribution in NMRI mouse spleen + pancreas assessed as radioactivity after 60 mins; format: ADME, organism-based; conditions: in vivo, 1 h; method in brief: as §2
Heart [10] = assay: Biodistribution in NMRI mouse heart assessed as radioactivity after 60 mins; format: ADME, organism-based; conditions: in vivo, 1 h; method in brief: as §2
Blood [11] = assay: Biodistribution in NMRI mouse blood assessed as radioactivity after 60 mins; format: ADME, organism-based; conditions: in vivo, 1 h; method in brief: as §2
Stomach [12] = assay: Biodistribution in NMRI mouse stomach assessed as radioactivity after 60 mins; format: ADME, organism-based; conditions: in vivo, 1 h; method in brief: as §2
Mus musculus [13] = species: Mus musculus; assay: Biodistribution in NMRI mouse spleen + pancreas assessed as radioactivity after 2 mins; format: ADME, organism-based; conditions: in vivo; method in brief: as §2
Brain [14] = assay: Biodistribution in NMRI mouse brain assessed as radioactivity after 60 mins; format: ADME, organism-based; conditions: in vivo, 1 h; method in brief: as §2
Kidney [15] = assay: Biodistribution in NMRI mouse kidney assessed as radioactivity after 2 mins; format: ADME, organism-based; conditions: in vivo; method in brief: as §2
Lung [16] = assay: Biodistribution in NMRI mouse lungs assessed as radioactivity after 2 mins; format: ADME, organism-based; conditions: in vivo; method in brief: as §2
Liver [17] = assay: Biodistribution in NMRI mouse liver assessed as radioactivity after 2 mins; format: ADME, organism-based; conditions: in vivo; method in brief: as §2
[18] = Drug uptake in LV-VZVTK-IP transduced 293T cells assessed as radioactivity at 1.1 MBq after 0.5 hrs; format: ADME, cell-based; conditions: human, hek-293t
Method in brief: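 293T cells stably transduced with lentivirus carrying VZV-tk-IRES-pac (kept in 1 µg/mL puromycin), alongside untransduced control 293T cells. Plated in triplicate at 200 000 cells/well. After 24 h, fresh medium with HPLC-purified tracer added: 1.1 MBq (11C tracer, 0.5 h) or 185 kBq (18F tracer, 3 h), 37 °C. Cells washed with ice-cold PBS and lysed. Gamma counting. Uptake given as % of total radioactivity per mg protein (Bio-Rad assay).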

[19] = Partition coefficient, log P in 1-octanol and phosphate buffer at pH 7.4; format: physicochemical; conditions: 1-octanol/phosphate buffer
Method in brief: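 HPLC-isolated tracer (about 550 kBq 11C or 185 kBq 18F) partitioned between 1-octanol and 0.025 M phosphate buffer pH 7.4 (2 mL each). Vortexed 2 min at room temperature, centrifuged 1837 g for 5 min. Aliquots of both phases weighed and gamma counted. P calculated as the cpm/mL ratio after density correction; n=6.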

Brain [20] = assay: Biodistribution in NMRI mouse brain assessed as radioactivity after 2 mins; format: ADME, organism-based; conditions: in vivo; method in brief: as §2
Stomach [21] = assay: Biodistribution in NMRI mouse stomach assessed as radioactivity after 2 mins; format: ADME, organism-based; conditions: in vivo; method in brief: as §2
Mus musculus [22] = species: Mus musculus; assay: Biodistribution in NMRI mouse carcass assessed as radioactivity after 60 mins; format: ADME, organism-based; conditions: in vivo, 1 h; method in brief: as §2
Mus musculus [23] = species: Mus musculus; assay: Biodistribution in NMRI mouse urine assessed as radioactivity after 60 mins; format: ADME, organism-based; conditions: in vivo, 1 h; method in brief: as §2
Blood [24] = assay: Biodistribution in NMRI mouse blood assessed as radioactivity after 2 mins; format: ADME, organism-based; conditions: in vivo; method in brief: as §2
Liver [25] = assay: Biodistribution in NMRI mouse liver assessed as radioactivity after 60 mins; format: ADME, organism-based; conditions: in vivo, 1 h; method in brief: as §2
Intestine [26] = assay: Biodistribution in NMRI mouse intestine assessed as radioactivity after 2 mins; format: ADME, organism-based; conditions: in vivo; method in brief: as §2
Heart [27] = assay: Biodistribution in NMRI mouse heart assessed as radioactivity after 2 mins; format: ADME, organism-based; conditions: in vivo; method in brief: as §2

O=c1nc2oc(-c3cccc(OCCCCCCF)c3)cc2cn1[C@H]1C[C@H](O)[C@@H](CO)O1
IC50 [1]: > 500 µM
IC50 [2]: > 500 µM
IC50 [3]: > 500 µM

[11CH3]Oc1ccc(-c2cc3cn([C@H]4C[C@H](O)[C@@H](CO)O4)c(=O)nc3o2)cc1
Drug uptake (Kidney [4]): 1.4 %ID
Drug uptake (Mus musculus [5]): 29.5 %ID
Drug uptake (Intestine [6]): 46.7 %ID
Drug uptake (Lung [7]): 0.1 %ID
Drug uptake (Mus musculus [8]): 1.4 %ID
Drug uptake (Mus musculus [9]): 0.4 %ID
Drug uptake (Heart [10]): 0 %ID
Drug uptake (Blood [11]): 0.6 %ID
Drug uptake (Stomach [12]): 1 %ID
Drug uptake (Mus musculus [13]): 1.5 %ID
Drug uptake (Brain [14]): 0 %ID
Drug uptake (Kidney [15]): 22.9 %ID
Drug uptake (Lung [16]): 1.2 %ID
Drug uptake (Liver [17]): 20.3 %ID
Drug uptake [18]: 28.8 %ID
logD [19]: 1.3
Drug uptake (Brain [20]): 0 %ID
Drug uptake (Stomach [21]): 1.2 %ID
Drug uptake (Mus musculus [22]): 5.8 %ID
Drug uptake (Mus musculus [23]): 34.3 %ID
Drug uptake (Blood [24]): 7.1 %ID
Drug uptake (Liver [25]): 9.9 %ID
Drug uptake (Intestine [26]): 16.8 %ID
Drug uptake (Heart [27]): 0.5 %ID
